For assay [1], the system named is HL-60. Kind of assay: Induction of apoptosis in HL60R leukemia cells after 24 hr r treatment at 1E-6M. The class given is functional, Homo sapiens. The method in brief: (§1)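 Cells exposed to agonist in medium with 0.1% Me2SO vehicle: HL-60R for 24 h, MDA-MB-231 for 96 h. Cells fixed and stained with acridine orange; apoptotic nuclei scored by nuclear fragmentation in 200-cell fields. Percent apoptosis is the average of triplicates.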

For assay [2], the system named is HL-60. Nature of the assay: Induction of apoptosis in HL60R leukemia cells after 24 hr r treatment at 0.1E-6M. The class given is functional, Homo sapiens. The procedure, abridged: as §1
For assay [3], the system named is BT-20. Kind of assay: Inhibition of BT-20 breast cancer cell proliferation at 1E-7 M; Inhibitory activity. The settings on record: Homo sapiens. The assay is classed as functional, cell-based.
Assay [4] relates to MDA-MB-231. Kind of assay: Induction of apoptosis in MDA-MB-231 breast cancer cells after 96 hr at 0.5E-6M. The class given is functional, Homo sapiens. The method in brief:
as §1

Assay [5] has as its system MCF7. Kind of assay: Inhibition of MCF-7 cell proliferation at 1E-7M; Inhibitory activity. The class given is functional, cell-based. The settings on record: Homo sapiens.
Assay [6] relates to NCI-H460. Nature of the assay: Suppression of H460 lung cancer cell apoptosis induced by 1E-6M 5-Cl-AHPN; From 34% to 9%. The assay is classed as functional, Homo sapiens. The procedure, abridged:
(§2)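 H460 and LNCaP cells (RPMI 1640, 10% FCS) treated 36 h with 1.0 × 10^-6 M inducer alone or with 1.0 × 10^-6 M antagonist. Cells trypsinized, fixed in 3.7% paraformaldehyde, stained with DAPI (50 µg/mL), and apoptotic nuclear morphology scored by fluorescence microscopy. Apoptosis = apoptotic/total cells × 100.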

Assay [7] concerns LNCaP. Kind of assay: Suppression of LNCaP prostate cancer cell apoptosis induced by 1E-6M 5-Cl-AHPN; From 31% to 15%. The assay is classed as functional, Homo sapiens. The method in brief:
as §2

In assay [8] the test system is MDA-MB-231. Nature of the assay: Induction of apoptosis in MDA-MB-231 breast cancer cells after 96 hr at 1E-6M. The assay is classed as functional, Homo sapiens. The method in brief:
as §1

Assay [9] deals with T1, Retinoic acid receptor beta (Homo sapiens) (UniProt P10826).
T1 sequence (whole entry): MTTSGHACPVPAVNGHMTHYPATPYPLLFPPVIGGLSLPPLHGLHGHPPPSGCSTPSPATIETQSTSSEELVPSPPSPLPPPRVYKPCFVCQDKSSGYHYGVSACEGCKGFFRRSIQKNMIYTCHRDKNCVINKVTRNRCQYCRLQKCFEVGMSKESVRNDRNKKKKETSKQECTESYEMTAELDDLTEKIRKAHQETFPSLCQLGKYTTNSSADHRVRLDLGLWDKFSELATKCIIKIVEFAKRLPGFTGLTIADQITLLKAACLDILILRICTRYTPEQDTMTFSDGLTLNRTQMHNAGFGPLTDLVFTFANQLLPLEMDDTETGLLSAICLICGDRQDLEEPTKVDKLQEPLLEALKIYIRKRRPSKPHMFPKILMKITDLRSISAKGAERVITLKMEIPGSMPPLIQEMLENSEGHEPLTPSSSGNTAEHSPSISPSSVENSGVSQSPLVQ
Kind of assay: Transcriptional activation in CV-1 cells expressing RAR beta at 1E-6M. Conditions: Cercopithecidae. The class given is functional, cell-based.

Assay [10] addresses T2, Retinoic acid receptor alpha (Homo sapiens) (UniProt P10276).
T2 sequence (whole entry): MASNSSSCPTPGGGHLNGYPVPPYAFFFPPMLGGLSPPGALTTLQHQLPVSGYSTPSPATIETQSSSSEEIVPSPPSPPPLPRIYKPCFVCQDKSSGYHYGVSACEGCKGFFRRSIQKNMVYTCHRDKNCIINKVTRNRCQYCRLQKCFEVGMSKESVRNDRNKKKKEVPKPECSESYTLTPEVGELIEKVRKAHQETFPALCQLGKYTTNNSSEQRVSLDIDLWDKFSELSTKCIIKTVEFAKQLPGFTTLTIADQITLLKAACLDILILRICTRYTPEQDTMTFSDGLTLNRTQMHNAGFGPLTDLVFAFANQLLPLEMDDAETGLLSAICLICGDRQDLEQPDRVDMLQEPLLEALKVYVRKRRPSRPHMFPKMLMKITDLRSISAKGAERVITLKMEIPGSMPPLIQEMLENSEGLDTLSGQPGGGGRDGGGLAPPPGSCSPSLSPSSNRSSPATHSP
Nature of the assay: Transcriptional activation in CV-1 cells expressing RAR alpha at 1E-6M. Conditions: Cercopithecidae. The assay is classed as functional, cell-based. The procedure, abridged: (§3)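 CV-1 cells in DMEM with 10% FCS, calcium-precipitate transfected with (TREpal)2-tk-CAT plus RAR expression vector and β-gal vector. After 20 h, switched to 5% charcoal-stripped FCS and treated 24 h. CAT activity normalized to β-gal and expressed relative to 1.0 × 10^-6 M trans-RA as 100%.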

The target in assay [11] is T3, Retinoic acid receptor gamma (Homo sapiens) (UniProt P13631).
T3 sequence (whole entry): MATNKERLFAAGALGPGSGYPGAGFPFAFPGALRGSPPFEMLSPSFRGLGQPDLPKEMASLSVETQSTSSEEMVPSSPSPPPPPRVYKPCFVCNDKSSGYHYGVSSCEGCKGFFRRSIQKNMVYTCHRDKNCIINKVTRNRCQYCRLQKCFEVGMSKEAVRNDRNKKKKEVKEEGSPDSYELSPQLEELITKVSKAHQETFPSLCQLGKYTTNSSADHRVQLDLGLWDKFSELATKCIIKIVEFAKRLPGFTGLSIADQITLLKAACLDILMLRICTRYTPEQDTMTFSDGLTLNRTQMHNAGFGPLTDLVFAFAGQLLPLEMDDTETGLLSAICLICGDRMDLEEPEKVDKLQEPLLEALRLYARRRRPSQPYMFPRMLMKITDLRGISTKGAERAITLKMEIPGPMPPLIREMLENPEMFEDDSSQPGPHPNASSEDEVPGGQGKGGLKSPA
Nature of the assay: Transcriptional activation in CV-1 cells expressing RAR gamma at 1E-6M. The assay is classed as functional, cell-based. Conditions: Cercopithecidae. The method in brief: as §3

In assay [12] the test system is NCI-H460. Nature of the assay: Inhibition of H460 cell proliferation after 144 hr treatment at 0.1E-6M. The class given is functional, Homo sapiens. The procedure, abridged:
(§4)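 H460 lung cancer cells grown in RPMI 1640 with 10% FCS and treated 144 h (0.1% Me2SO vehicle). Nuclei stained with DAPI and scored under fluorescence microscopy. Value is the average of triplicates.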

The subject of assay [13] is NCI-H460. Nature of the assay: Inhibition of H460 cell proliferation after 144 hr treatment at 1E-6M. The class given is functional, Homo sapiens. The procedure, abridged: as §4
For assay [14], the system named is MDA-MB-468. Kind of assay: Inhibition of MDA-MB-468 cell proliferation at 0.5E-6M; Inhibitory activity. The settings on record: Homo sapiens. The assay is classed as functional, cell-based. The method in brief:
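MDA-MB-468 cells (1.0 × 10^5) seeded in DMEM/F12 with 5% FBS; after 24 h, 0.5 × 10^-6 M agent added, with or without 2.0 × 10^-6 M antagonist. Incubated 72 h, then proliferation read by colorimetric assay relative to the agent-alone control. Triplicates, 0.1% Me2SO.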

Assay [15] addresses T4, Retinoic acid receptor RXR-alpha (Homo sapiens) (UniProt P19793).
T4 sequence (whole entry): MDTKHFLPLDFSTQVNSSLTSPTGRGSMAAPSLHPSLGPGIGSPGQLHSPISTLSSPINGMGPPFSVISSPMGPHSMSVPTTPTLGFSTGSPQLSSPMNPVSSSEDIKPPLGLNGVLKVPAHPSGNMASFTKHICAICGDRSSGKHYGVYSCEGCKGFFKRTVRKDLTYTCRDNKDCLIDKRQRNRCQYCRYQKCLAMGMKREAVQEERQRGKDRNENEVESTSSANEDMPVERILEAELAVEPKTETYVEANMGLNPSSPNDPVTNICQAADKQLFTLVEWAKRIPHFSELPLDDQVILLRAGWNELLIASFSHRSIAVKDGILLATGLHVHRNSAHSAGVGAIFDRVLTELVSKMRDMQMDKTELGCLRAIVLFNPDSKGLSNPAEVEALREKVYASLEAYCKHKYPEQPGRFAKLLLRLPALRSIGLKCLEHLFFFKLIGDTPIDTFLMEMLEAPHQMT
Nature of the assay: Displacement of [3H]9-cis-RA from Retinoic acid receptor RXR-alpha LBD. The procedure, abridged: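 Bacterially expressed receptor LBDs (RARs as GST fusions, RXRα as His6 fusion; about 1.0 × 10^-8 M) incubated with 1.0 × 10^-9 M [11,12-3H2]9-cis-RA (43 Ci/mmol), with or without 1.0 × 10^-9 M unlabeled competitor. Bound and free radioligand separated by Sephadex G-50 gel filtration; mean ± SEM of three independent experiments.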
A general note: Displacement assays read how much labelled ligand stays bound in the presence of the test substance.

These results are taken from ChEMBL document CHEMBL1148284, “Antagonist analogue of 6-[3'-(1-adamantyl)-4'-hydroxyphenyl]-2-naphthalenecarboxylic acid (AHPN) family of apoptosis inducers that effectively blocks AHPN-induced apoptosis but not cell-cycle arrest” (2004).

Calls of active or inactive are those of the source. The calls are words filed in the database; no cut-off is given here.

On to `Cc1c(-c2ccc(O)c(C34CC5CC(CC(C5)C3)C4)c2)ccc2cc(C(=O)O)ccc12`, for which the Apoptosis in assay [1] came to 70%; in assay [2] it was 29%; in [4], 14%. Also, the inhibition result in assay [3] and in assay [5] was “Inhibitory activity” in each case.

Regarding `CC(=O)NCCCOc1cc(/C=C/C(=O)O)ccc1-c1ccc(O)c(C23CC4CC(CC(C4)C2)C3)c1`, the Apoptosis in [1] is 0%; in [2] it was 0%; in assay [8] it was 1%; in [4] it was 0%. Besides, the Suppression came to 9% in assay [6] and 15% in assay [7].

For `O=C(O)/C=C/c1ccc(-c2ccc(O)c(C34CC5CC(CC(C5)C3)C4)c2)cc1` [ADAROTENE], the Apoptosis is given as 98% in assay [1], 90% in assay [2], 58% in [8] and 53% in [4]. For the same compound, the values for the Transcriptional activation in assay [9], in [10] and in [11] were 85%, 8% and 103%, respectively.

As to `CCOc1cc(/C=C/C(=O)O)ccc1-c1ccc(O)c(C23CC4CC(CC(C4)C2)C3)c1`, the Apoptosis in assay [1] was found to be 29%; in [2], 0%. Also, the Inhibition (usually the share of the control response that was lost under treatment) in [12] was 14%; in assay [13] it was 52%.

On to `O=C(O)c1ccc2c(Cl)c(-c3ccc(O)c(C45CC6CC(CC(C6)C4)C5)c3)ccc2c1`, for which the Apoptosis worked out at 94% in assay [1], 62% in [2], 41% in [8] and 21% in assay [4]. Besides, the results for the Inhibition in assay [12] and in [13] were 56% and 71%, respectively.

In the case of `O=C(O)c1ccc2cc(-c3ccc(O)c(C45CC6CC(CC(C6)C4)C5)c3)ccc2c1` [O-DEMETHYLATED ADAPALENE], the Apoptosis in [1] was 98%; in assay [2] it was 78%; in assay [8], 46%; in assay [4], 26%. In addition, the Inhibition in assay [12] stood at 20%; in assay [13] it was 80%. Besides, the Transcriptional activation is 78% in [9], 21% in [10] and 88% in [11].

`Cc1cc(/C=C/C(=O)O)ccc1-c1ccc(O)c(C23CC4CC(CC(C4)C2)C3)c1`: the Apoptosis in [1] is 95%; in [2], 10%; in assay [8], 30%; in [4], 5%.

With `O=C(O)/C=C/c1ccc(-c2ccc(O)c(C34CC5CC(CC(C5)C3)C4)c2)c(Cl)c1`, the Apoptosis in assay [1] turned out to be 94%; in assay [2], 51%; in assay [8], 43%; in assay [4], 31%. The inhibition result in assay [14] was “Active”. This compound gave a Displacement in assay [15] of 16%.
